According to publication PMC10784415 (Developmental dynamics : an official publication of the …, 2023):

Experiments:
[1] = tested on: Wistar rats; assay: MicroCT analysis of dentoalveolar tissues; format: in vivo, rat; conditions: for Rats with aberrant crown and root morphology of mandibular third molars: high dose (1.0 mg/kg) from PND7, PND37
Outline: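 Daily oral gavage began at PND7 (vehicle, or test compound at 0.1 or 1.0 mg/kg), and formalin-fixed heads (5 per sex per group) were scanned by microCT at PND14 and PND37. PND37 thresholds were enamel 1500 and dentin/bone 650 mg HA/cm³. Alveolar bone included buccal/lingual, interdental and mesial rise regions. Read-outs were second-molar tissue volumes and densities, first-molar root lengths, and third-molar tissue thickness. Analysis was one-way ANOVA, p<0.05.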

[2] = tested on: Wistar rats; assay: MicroCT analysis of craniofacial bones and sutures; format: in vivo, rat
Outline: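 Wistar rats received daily oral gavage from PND7 (vehicle acetate buffer pH 4.68/PEG300 50:50, or 0.1 or 1.0 mg/kg) and were examined at PND14 and PND37; 5 per sex per group. MicroCT gave bone volume and mineral density of nasal, premaxilla, maxilla, frontal, parietal and interparietal bones, linear skull measurements from set landmarks, and suture patency on 2D/3D images. Analysis was one-way ANOVA.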

[3] = tested on: constitutive FGFR3 signaling; conditions: mouse model of achondroplasia; cited from earlier work
[4] = tested on: CYP 3A4; conditions: liver; cited from earlier work
[5] = female rats, high dose, PND37, vs vehicle
[6] = male rats, high dose, PND37, vs vehicle
[7] = female rats, high dose, vs vehicle

## CCN1CCN(c2ccc(Nc3cc(N(C)C(=O)Nc4c(Cl)c(OC)cc(OC)c4Cl)ncn3)cc2)CC1 [infigratinib, 3-(2,6-Dichloro-3,5-dimethoxy-phenyl)-1-{6-[4-(4-ethyl-piperazin-1-yl)-phenylamino]-pyrimidin-4-yl}-1-methyl-urea]
[1]; female rats
  Rats with aberrant crown and root morphology of mandibular third molars: 100%
[1]; female rats, high dose, PND14, vs vehicle
  Alveolar bone density: decreased alveolar bone density
[1]; female rats, high dose, PND37
  Pulp density of mandibular second molars: significant increase
[1]; female rats, high dose, PND37, in comparison to the other groups
  Reduction of mandibular first molar dentin volume: 12%
[1]; [5]
  Decrease of first molar lingual root length: 9%
  Decrease of first molar mesial root length: 8%
  Decrease of mandibular third molar dentin volume: 40%
  Decrease of mandibular third molar enamel volume: 64%
  Decrease of root dentin volume: 21%
[1]; low dose (0.1 mg/kg)
  Alterations in dental tissues: did not detect any alterations
[1]; male rats
  Rats with aberrant crown and root morphology of mandibular third molars: 80%
[1]; [6]
  Decrease of mandibular third molar dentin volume: 28%
  Decrease of mandibular third molar enamel thickness: 33%
  Decrease of mandibular third molar enamel volume: 61%
  Decrease of root dentin volume: 16%
  Dentin mineral density of second molars: significantly higher
[2]; female rats, high dose, PND37, vs vehicle and low dose
  Interfrontal suture patency: significantly more patent
[2]; female rats, high dose, vs low dose
  Decrease of parietal bone volume: 15%
[2]; [7]
  Decrease of frontal bone volume: 12%
  Decrease of interparietal bone mineral density: 4%
  Decrease of interparietal bone volume: 18%
  Decrease of parietal bone volume: 18%
[2]; females and males, low dose and high dose, PND14, vs vehicle
  Coronal suture patency: appeared more patent
[2]; [6]
  Interfrontal suture width: significantly more patent
[3]
  Effect on limb length and calvarial defects: increase limb length and improve calvarial defects
[4]
  Metabolism: metabolized mainly via CYP 3A4
